This note sets out measurements from PubChem BioAssay.

The source made the active and inactive calls.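 How the source made its calls, unless noted: active means a full or partial loss of lipid-probe fluorescence in the fish gall bladder, intestine or both, judged by eye; inactive means no fluorescence loss, or compound toxic to the fish.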

In general, inhibition refers to the drop in the measured response relative to a control, in per cent.

A short description of assay [1]: inhibitors of TNFa-induced NFkB p65 translocation, primary screen, imaging, HUVEC, MLSMR starter and 10KST1 sets (AID 438;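 active means inhibition above 20% together with a positive visual image hit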;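 further: compound added about 3h40 before a 20 min TNFalpha stimulation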;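 on inhibition: signal is the nuclear over cytoplasmic p65 intensity ratio per well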). The note with it: HUVEC TNFa-induced p65 nuclear translocation; cell count: measured here: nuclei count (cytotoxicity indicator), at 2.08 µM unless noted; inhibition: at 2 µM, stronger effect = higher value unless noted.
A short description of assay [2]: endothelial E-selectin expression blockers – imaging, HUVEC, immunofluorescence, MLSMR starter and 10KST1 sets, primary screen (AID 487;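 active means visually confirmed hit in the image check and inhibition above 20%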;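 on inhibition: signal is fraction of cell area covered by stained E-selectin grains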;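 on nuclei count: 100% = median nuclei count of all wells on the same plate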). Conditions: HUVEC TNFalpha-induced E-selectin immunofluorescence imaging, at 2 µM; inhibition: stronger effect = higher value; nuclei count: measured here: cell number, toxicity.
Assay [3] is described as follows: Primary imaging screen for DUSP6 inhibitors that restore phospho-Erk in transfected HeLa cells, chemical complementation (AID 609;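 active means compounds giving at least 50% inhibition in the cell-based MKP-3 phosphatase rescue imaging test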;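 on inhibition: phospho-Erk level distribution per well compared with pooled transfected vehicle control wells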). The note with it: HeLa MKP-3 transfected, phospho-Erk imaging KS statistic, at 10 µM.
The target in assay [4] is Dual specificity protein phosphatase 6 (Homo sapiens) (UniProt Q16828). Described as above. Conditions: HeLa MKP-3 transfected, phospho-Erk imaging KS statistic, at 10 µM, stronger effect = higher value.
Assay [5] concerns the target Voltage-gated potassium channel subunit beta-2 (Rattus norvegicus) (UniProt P62483). Briefly: inhibitors of rat Kvbeta2 reductase activity – biochemical, NADPH fluorescence, primary screen (AID 622;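 active means fluorescence slope higher than the sample average by over 3 SD, cut at about -0.22 in these data, passing the limit was not always enough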;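 further: slope of raw intensity against log time taken from 70 to 1610 s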). Conditions: recombinant KvBeta, 4-cyanobenzaldehyde reduction, at 10 µM, stronger effect = higher value.
Assay [6] shares this target. Briefly: enhancers of rat Kvbeta2 NADPH turnover – biochemical, NADPH fluorescence, primary screen (AID 623;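 active means NADPH fluorescence slope more negative than the mean of all samples by about 3 SD, 99.7% confidence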;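 further: fluorescence intensity change per second fitted from 20 to 320 s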). The note with it: Recombinant KvBeta, NADPH fluorescence decrease slope, 10 min; at 10 µM; stronger effect = lower value.
In assay [7] the target is Alpha-2C adrenergic receptor (Homo sapiens) (UniProt P18825). Briefly: compounds altering alpha2C-coupled GIRK flux – cell-based, HEK293 alpha2C/GIRK1/2, thallium flux, primary screen (AID 624;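 active means fluorescence slope after compound addition differing from the mean of all screened samples at 99.7% confidence, in either direction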;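 further: slope of fluorescence ratio to pre-addition baseline per second over 15 to 24 s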). Conditions: thallium flux BTC fluorescence, at 10 µM, actives lie on both sides.
Assay [8] is described as follows: inhibitors of larval lipid processing in zebrafish, primary screen, whole organism, PED6 fluorescence, gall bladder and intestine (AID 686).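 Further: larvae 5 to 7 days old with five fish per well; signal comes from phospholipase A2 cleavage of quenched PED6 carried via bile; overnight exposure to compound and PED6 before scoring.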 The note with it: Zebrafish larvae PED6 lipid processing, fluorescence scoring. The essentials:
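system = live zebrafish larvae aged 5-7 days, whole organism | probe or stimulus = ingested quenched lipid PED6 at 100 nM | doses = 20 µM single dose | timing = overnight exposure | detection = fluorescence microscopy with visual scoring of gall bladder and intestine | read-out = visual per-well fluorescence inhibition score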

Assay [9] in a line: loss of swimming-algae plug formation – whole organism, Chlamydomonas reinhardtii, WT vs cilia-less mutant, absorbance, 96-well, primary screen (AID 463189;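 active means inhibition at or above 50% relative to wild type and mutant plate controls; inactive means inhibition below 50%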;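 further: 0% = wild type cc124 cells in DMSO and 100% = ciliumless bld1 mutant cells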). Conditions: Chlamydomonas reinhardtii gravitaxis, OD600 absorbance, 2 days; at 10 µM; stronger effect = higher value.
The mark [10] stands for this setting: measured here: cell density z-score.
The mark [11] stands for this setting: measured here: nuclear c-Myc green intensity z-score.
[12] abbreviates: measured here: nuclear pErk red intensity z-score, stronger effect = higher value.

Chain of Dual specificity protein phosphatase 6 (Homo sapiens) (Q16828 whole entry, looked up): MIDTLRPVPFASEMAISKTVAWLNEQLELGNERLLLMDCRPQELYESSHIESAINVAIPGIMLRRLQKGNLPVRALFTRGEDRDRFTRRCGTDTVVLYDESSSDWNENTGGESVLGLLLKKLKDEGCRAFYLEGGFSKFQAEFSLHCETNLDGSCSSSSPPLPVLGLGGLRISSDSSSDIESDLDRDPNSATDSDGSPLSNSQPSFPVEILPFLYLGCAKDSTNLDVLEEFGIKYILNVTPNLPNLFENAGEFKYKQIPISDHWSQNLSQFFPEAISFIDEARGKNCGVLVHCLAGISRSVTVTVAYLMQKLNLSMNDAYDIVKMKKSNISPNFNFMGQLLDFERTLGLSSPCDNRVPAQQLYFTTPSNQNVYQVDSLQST
Chain of Alpha-2C adrenergic receptor (Homo sapiens) (P18825 whole entry, looked up): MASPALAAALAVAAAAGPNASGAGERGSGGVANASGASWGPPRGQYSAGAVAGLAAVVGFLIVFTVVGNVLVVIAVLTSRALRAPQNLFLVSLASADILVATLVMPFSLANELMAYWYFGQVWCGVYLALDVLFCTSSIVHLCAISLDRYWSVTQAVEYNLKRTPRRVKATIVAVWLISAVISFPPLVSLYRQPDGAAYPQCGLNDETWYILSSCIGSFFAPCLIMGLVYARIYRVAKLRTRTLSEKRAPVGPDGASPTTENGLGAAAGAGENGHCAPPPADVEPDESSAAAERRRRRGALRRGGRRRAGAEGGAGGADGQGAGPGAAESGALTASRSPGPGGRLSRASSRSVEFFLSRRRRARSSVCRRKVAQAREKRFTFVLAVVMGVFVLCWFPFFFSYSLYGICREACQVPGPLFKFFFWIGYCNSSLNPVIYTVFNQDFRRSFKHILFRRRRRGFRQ
Chain of Voltage-gated potassium channel subunit beta-2 (Rattus norvegicus) (P62483 whole entry, looked up): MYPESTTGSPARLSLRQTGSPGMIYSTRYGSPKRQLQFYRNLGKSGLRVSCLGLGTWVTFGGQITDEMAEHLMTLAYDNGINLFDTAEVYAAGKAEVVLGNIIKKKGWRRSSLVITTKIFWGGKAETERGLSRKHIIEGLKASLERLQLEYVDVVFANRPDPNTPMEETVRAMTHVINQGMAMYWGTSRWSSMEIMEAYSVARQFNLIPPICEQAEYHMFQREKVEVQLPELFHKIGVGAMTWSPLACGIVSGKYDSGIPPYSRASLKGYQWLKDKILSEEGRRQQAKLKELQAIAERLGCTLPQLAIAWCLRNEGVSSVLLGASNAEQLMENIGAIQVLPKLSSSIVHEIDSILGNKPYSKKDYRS

`COCCOC(=O)c1c(N)n(Cc2ccco2)c2nc3ccccc3nc12` displayed a cell count in [1] of 431. The inhibition is -13% (inactive) in assay [1], -107% (inactive) in assay [2], 0.671% (inactive) in assay [4] and 15% (inactive) in assay [9]. Moreover, the nuclei count in assay [2] is 162%. Moreover, the z-score in [3] (setting [10]) is 0.196; in [3] (setting [11]), -0.0973; in assay [3] (setting [12]), 1.79. Further, the fluorescence slope in assay [5] is -0.0308 (inactive). For the same compound, the NADPH fluorescence slope in assay [6] was -7.2e-06 (inactive). Further, in assay [7], the slope was 0.00535 (inactive). The compound was classed as inactive in assay [8].

Consider `CC(=O)OC1(Cc2ccccc2)CN2CCC1c1ccccc12` (stereo not given), for which the cell count in [1] is 574. The inhibition in [1] is -15.2% (inactive); in assay [2] it was -118% (inactive); in assay [4], -9.91% (inactive); in assay [9], 14.3% (inactive). Besides, the nuclei count in assay [2] is 130%. Further, the figures for the z-score in [3] (setting [10]), in assay [3] (setting [11]) and in [3] (setting [12]) were 0.311, -0.615 and 0.994, respectively. In addition, in [5], the fluorescence slope is -0.516 (inactive). In assay [6], the NADPH fluorescence slope is -4e-05 (inactive). Moreover, in [7], the slope was 0.00421 (inactive). Besides, the call in assay [8] was inactive.

With `C/C(Cl)=C/CC1(CN2CCCC2=O)C(=O)NC(=O)NC1=O`, the cell count in assay [1] was 584. Moreover, the inhibition in [1] was -2.5% (inactive); in assay [2], -26.8% (inactive); in [4] it was -3.98% (inactive); in [9], -13.6% (inactive). This compound came in with a nuclei count in assay [2] of 102%. The z-score is -1.18 in assay [3] (setting [10]), 1.93 in [3] (setting [11]) and 0.656 in [3] (setting [12]). Moreover, the fluorescence slope in assay [5] was -0.484 (inactive). The NADPH fluorescence slope in assay [6] is -0.000274 (inactive). In assay [7], the slope was 0.00947 (inactive). Moreover, the result in [8] was inactive.

In turn, `CCN(CC)c1ccc(N=Cc2c(O)n(-c3cc(OC)ccc3OC)c(=O)[nH]c2=O)cc1` registered a cell count in [1] of 462. In addition, the inhibition in [1] was 2.1% (inactive); in assay [2], -25.3% (inactive); in assay [4] it was 16.8% (inactive); in assay [9], 34.9% (inactive). Also, the nuclei count in assay [2] was found to be 172%. Also, the z-score in assay [3] (setting [10]) is -0.53; in assay [3] (setting [11]) it was 0.14; in assay [3] (setting [12]) it was 0.193. In addition, the fluorescence slope in [5] was -0.37 (inactive). In addition, the NADPH fluorescence slope in assay [6] was -5.8e-05 (inactive). In addition, the slope in [7] was 0.00328 (inactive). Further, in assay [8], the outcome was inactive.

`O=C1NCCN2CCCC12` (stereo not given) gave a cell count in [1] of 549. Besides, the inhibition in assay [1] was -10.8% (inactive); in [2], -50.9% (inactive); in assay [4] it was -0.608% (inactive); in assay [9] it was 13.6% (inactive). This compound also returned a nuclei count in assay [2] of 158%. In addition, the z-score in [3] (setting [10]) was -1.06; in [3] (setting [11]), -1.18; in [3] (setting [12]), 1.73. Also, the fluorescence slope in assay [5] is -0.497 (inactive). Besides, the NADPH fluorescence slope in assay [6] was -0.000122 (inactive). In addition, in [7], the slope was 0.00514 (inactive). The compound was classed as inactive in [8].

For `Cc1c(N=Cc2c(O)n(CCc3ccc(F)cc3)c(=O)[nH]c2=O)c(=O)n(-c2ccccc2)n1C`, the cell count in assay [1] was determined as 647. The inhibition is -28% (inactive) in [1], -9.6% (inactive) in assay [2], -0.624% (inactive) in assay [4] and 8% (inactive) in assay [9]. The same compound yielded a nuclei count in assay [2] of 155%. Also, the figures for the z-score in [3] (setting [10]), in assay [3] (setting [11]) and in [3] (setting [12]) were -1.16, -1.2 and 1.06, respectively. The fluorescence slope in [5] was -0.389 (inactive). Further, the NADPH fluorescence slope in assay [6] was -4.5e-05 (inactive). In assay [7], the slope is 0.0062 (inactive). In [8], the outcome was “active; weak signal in gallbladder and intestine”.

As for `CC(=O)OC1N=C(c2ccccc2)c2ccccc2NC1=O` (stereo not given), the cell count in assay [1] came to 428. For the same compound, the inhibition in assay [1] is -3.5% (inactive); in assay [2] it was 14.8% (inactive); in assay [4] it was 6.04% (inactive); in [9], 12.3% (inactive). In assay [2], this compound showed a nuclei count of 88.8%. Further, the z-score is 0.0297 in assay [3] (setting [10]), -1.27 in assay [3] (setting [11]) and -0.528 in assay [3] (setting [12]). Also, the fluorescence slope in [5] was -0.509 (inactive). In addition, the NADPH fluorescence slope in assay [6] is -5.2e-06 (inactive). In addition, the slope in [7] is 0.00675 (inactive). Further, in assay [8], the result was inactive.

On to `CCN(CC)CCN=C(C)c1c(O)n(-c2ccccc2OC)c(=O)[nH]c1=O`, for which, in assay [1], the cell count was found to be 564. Moreover, the inhibition in assay [1] is 0.8% (inactive); in assay [2], -34% (inactive); in assay [4], -2.91% (inactive); in assay [9] it was -0.4% (inactive). In assay [2], this compound gave a nuclei count of 88.8%. In addition, the z-score in assay [3] (setting [10]) is -0.563; in assay [3] (setting [11]), -1.02; in assay [3] (setting [12]) it was 1.36. The fluorescence slope in [5] was -0.555 (inactive). For the same compound, the NADPH fluorescence slope in [6] is -2.8e-05 (inactive). Also, in assay [7], the slope was 0.0051 (inactive). In addition, the call in [8] was inactive.

On to `O=c1[nH]c(=O)n(Cc2ccccc2)c(O)c1C=NCCN1CCOCC1`, for which the cell count in [1] came out at 639. Also, the inhibition in [1] is -25.9% (inactive); in assay [2] it was -59.7% (inactive); in assay [4], 2.71% (inactive); in assay [9], 0.831% (inactive). The compound further came in with a nuclei count in assay [2] of 156%. Further, the figures for the z-score in [3] (setting [10]), in assay [3] (setting [11]) and in [3] (setting [12]) were 0.666, -2.11 and 2.73, respectively. Besides, the fluorescence slope in [5] is -0.393 (inactive). Moreover, in [6], the NADPH fluorescence slope is -1.2e-06 (inactive). The slope in assay [7] is 0.00558 (inactive). Further, the result in assay [8] was inactive.

In turn, `CCOc1ccccc1-n1c(O)c(C=Nc2ccc(N(CC)CC)cc2)c(=O)[nH]c1=O` registered a cell count in assay [1] of 588. The inhibition was -15.7% (inactive) in assay [1], -43.1% (inactive) in assay [2], 6.04% (inactive) in assay [4] and 7.21% (inactive) in assay [9]. The compound further registered a nuclei count in [2] of 85.2%. The z-score is 2.24 in assay [3] (setting [10]), -1.62 in assay [3] (setting [11]) and -0.873 in [3] (setting [12]). The fluorescence slope in [5] was -0.43 (inactive). For the same compound, in assay [6], the NADPH fluorescence slope is -9.6e-06 (inactive). Also, the slope in assay [7] is 0.0078 (inactive). Further, the result in [8] was inactive.
